A short description of series [1]: Volume of distribution at steady state in dog at 1 mg/kg, iv. The series is classed as ADME, organism-based, Canis lupus familiaris. Also on record: dose 1 mg/kg, route intravenous. Conditions: in vivo, read-out: Vdss. Put shortly:
(§1)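 Single dose to rats, dogs and cynomolgus monkeys. IV at 1 mg/kg in EtOH:PEG400:water (10:40:50), 1 mL/kg. Oral at 10 mg/kg as crystalline HCl salt suspension in 0.5% CMC, 0.2% Tween80, 5 mL/kg. Plasma sampled over 0–24 h. Values are mean ± SD, n = 3.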

The nature of series [2]: Plasma clearance in cynomolgus monkey at 1 mg/kg, iv. The series is classed as ADME, organism-based, Macaca fascicularis. Also on record: dose 1 mg/kg, route intravenous. Put shortly:
as §1

The nature of series [3]: AUC (0 to 24 hrs) in dog at 10 mg/kg, po. Also noted: time < 24 hr, dose 10 mg/kg, route oral. As to conditions: plasma. The class given is ADME, organism-based, Canis lupus familiaris.
Series [4] in a line: Cmax in dog at 10 mg/kg, po. The series is classed as ADME, organism-based, Canis lupus familiaris. Also noted: dose 10 mg/kg, route oral. As to conditions: in vivo. Put shortly:
(§2)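 Single oral dose of 10 mg/kg given to rats, dogs or cynomolgus monkeys. The crystalline HCl salt was suspended in 0.5% CMC with 0.2% Tween80 and dosed at 5 mL/kg. […] Parameters are reported as mean ± SD, n = 3.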

Series [5] can be described thus: Half life in rat at 1 mg/kg, iv. As to conditions: in vivo. Also noted: dose 1 mg/kg, route intravenous. The series is classed as ADME, organism-based. The method in brief:
(§3)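 Single-dose PK in rats, dogs and cynomolgus monkeys. The compound was given iv at 1 mg/kg in EtOH:PEG400:water (10:40:50) at 1 mL/kg. […] Values are mean ± SD, n = 3.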

Series [6] in a line: Cmax in cynomolgus monkey at 10 mg/kg, po. The series is classed as ADME, organism-based, Macaca fascicularis. Also noted: dose 10 mg/kg, route oral. Conditions: in vivo. The method in brief:
as §2

The nature of series [7]: Tmax in dog at 10 mg/kg, po. The series is classed as ADME, organism-based, Canis lupus familiaris. Also noted: dose 10 mg/kg, route oral. As to conditions: in vivo. Put shortly:
as §1

Series [8] is described as follows: Oral bioavailability in dog at 10 mg/kg. As to conditions: in vivo. The series is classed as ADME, organism-based, Canis lupus familiaris. The method in brief: as §1
The nature of series [9]: Cmax in rat at 10 mg/kg, po. The class given is ADME, organism-based. Also on record: dose 10 mg/kg, route oral. Conditions: in vivo. The method in brief: as §2
Series [10] is described as follows: Plasma clearance in rat at 1 mg/kg, iv. Also on record: dose 1 mg/kg, route intravenous. The series is classed as ADME, organism-based. Put shortly:
as §1

A short description of series [11]: Half life in cynomolgus monkey at 1 mg/kg, iv. The class given is ADME, organism-based, Macaca fascicularis. Also noted: dose 1 mg/kg, route intravenous. As to conditions: in vivo. Put shortly: as §3
Series [12] can be described thus: Thermodynamic solubility of the compound. The class given is physicochemical. As to conditions: read-out: Therm_solubility. The method in brief:
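Thermodynamic solubility measured on the crystalline HCl salt.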

Series [13] is described as follows: Half life in cynomolgus monkey at 10 mg/kg, po. The class given is ADME, organism-based, Macaca fascicularis. As to conditions: in vivo. Also noted: dose 10 mg/kg, route oral. Put shortly: as §2
A short description of series [14]: Volume of distribution at steady state in rat at 1 mg/kg, iv. Also on record: dose 1 mg/kg, route intravenous. As to conditions: in vivo, read-out: Vdss. The series is classed as ADME, organism-based. Put shortly:
as §1

The nature of series [15]: Tmax in cynomolgus monkey at 10 mg/kg, po. The class given is ADME, organism-based, Macaca fascicularis. Also on record: dose 10 mg/kg, route oral. As to conditions: in vivo. The method in brief:
as §1

Series [16] in a line: Half life in dog at 10 mg/kg, po. The series is classed as ADME, organism-based, Canis lupus familiaris. Also on record: dose 10 mg/kg, route oral. As to conditions: in vivo. Put shortly:
as §2

Series [17] in a line: Tmax in rat at 10 mg/kg, po. The class given is ADME, organism-based. Also noted: dose 10 mg/kg, route oral. Conditions: in vivo. The method in brief: as §1
The nature of series [18]: AUC (0 to 24 hrs) in rat at 1 mg/kg, iv. The class given is ADME, organism-based. Also noted: time < 24 hr, dose 1 mg/kg, route intravenous. As to conditions: plasma. Put shortly: as §3
Series [19] can be described thus: AUC (0 to 24 hrs) in cynomolgus monkey at 10 mg/kg, po. The series is classed as ADME, organism-based, Macaca fascicularis. Also on record: time < 24 hr, dose 10 mg/kg, route oral. As to conditions: plasma.
A short description of series [20]: AUC (0 to 24 hrs) in dog at 1 mg/kg, iv. As to conditions: plasma. The class given is ADME, organism-based, Canis lupus familiaris. Also noted: time < 24 hr, dose 1 mg/kg, route intravenous. Put shortly: as §3
Series [21] can be described thus: AUC (0 to 24 hrs) in cynomolgus monkey at 1 mg/kg, iv. The series is classed as ADME, organism-based, Macaca fascicularis. As to conditions: plasma. Also noted: time < 24 hr, dose 1 mg/kg, route intravenous. The method in brief: as §3
Series [22] in a line: AUC (0 to 24 hrs) in rat at 10 mg/kg, po. As to conditions: plasma. Also noted: time < 24 hr, dose 10 mg/kg, route oral. The class given is ADME, organism-based.
The nature of series [23]: Plasma clearance in dog at 1 mg/kg, iv. The class given is ADME, organism-based, Canis lupus familiaris. Also noted: dose 1 mg/kg, route intravenous. Put shortly: as §1
Series [24] in a line: Volume of distribution at steady state in cynomolgus monkey at 1 mg/kg, iv. The series is classed as ADME, organism-based, Macaca fascicularis. Also on record: dose 1 mg/kg, route intravenous. As to conditions: in vivo, read-out: Vdss. Put shortly: as §1
A short description of series [25]: Half life in dog at 1 mg/kg, iv. The class given is ADME, organism-based, Canis lupus familiaris. Also on record: dose 1 mg/kg, route intravenous. As to conditions: in vivo. The method in brief: as §3
The nature of series [26]: Half life in rat at 10 mg/kg, po. The series is classed as ADME, organism-based. Also noted: dose 10 mg/kg, route oral. Conditions: in vivo. The method in brief: as §2
A short description of series [27]: Oral bioavailability in rat at 10 mg/kg. The series is classed as ADME, organism-based. As to conditions: in vivo. The method in brief:
as §1

Series [28] is described as follows: Oral bioavailability in cynomolgus monkey at 10 mg/kg. The class given is ADME, organism-based, Macaca fascicularis. Conditions: in vivo. Put shortly:
as §1

For the next series, the system named is CHO. As to the kind of experiment: Modulation of gamma-secretase in CHO cells overexpressing APP V717 mutant assessed as effect on amyloid beta40 level after 17 hrs by ELISA. The class given is cell-based. Conditions: Cricetulus griseus. The method in brief: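 CHO cells overexpressing APP V717F; Aβ42, Aβ40 and Aβ38 quantified together in each well by multiplex Aβ ELISA. EC50 is the mean of at least two determinations.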

Series [29] relates to Mus musculus. In words: Antialzheimer activity in CF1 mouse assessed as effect on amyloid beta 40 level in brain at 10 mg/kg, po. Also on record: dose 10 mg/kg. The class given is functional, organism-based. Put shortly:
(§4)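 Wild-type CF-1 mice received a single oral dose as a solution in ethanol:propylene glycol:10% solutol (1:1:8). Animals were sacrificed 4 h after dosing. Brain and plasma were collected for drug concentration and Aβ levels. Aβ change was expressed relative to vehicle-treated controls.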

Series [30] concerns Mus musculus. As to the kind of experiment: Antialzheimer activity in CF1 mouse assessed as increase in amyloid beta 38 level in brain at 10 mg/kg, po. The class given is functional, organism-based. Also noted: dose 10 mg/kg. The method in brief: as §4
The target of series [31] is Neurogenic locus notch homolog protein 1 (Homo sapiens) (UniProt P46531). As to the kind of experiment: Inhibition of NICD-mediated HES1 protein expression in human H4 cells at 10 uM after 24 hrs by Western blot analysis. The series is classed as cell-based.
Neurogenic locus notch homolog protein 1 (Homo sapiens), sequence (P46531 whole entry): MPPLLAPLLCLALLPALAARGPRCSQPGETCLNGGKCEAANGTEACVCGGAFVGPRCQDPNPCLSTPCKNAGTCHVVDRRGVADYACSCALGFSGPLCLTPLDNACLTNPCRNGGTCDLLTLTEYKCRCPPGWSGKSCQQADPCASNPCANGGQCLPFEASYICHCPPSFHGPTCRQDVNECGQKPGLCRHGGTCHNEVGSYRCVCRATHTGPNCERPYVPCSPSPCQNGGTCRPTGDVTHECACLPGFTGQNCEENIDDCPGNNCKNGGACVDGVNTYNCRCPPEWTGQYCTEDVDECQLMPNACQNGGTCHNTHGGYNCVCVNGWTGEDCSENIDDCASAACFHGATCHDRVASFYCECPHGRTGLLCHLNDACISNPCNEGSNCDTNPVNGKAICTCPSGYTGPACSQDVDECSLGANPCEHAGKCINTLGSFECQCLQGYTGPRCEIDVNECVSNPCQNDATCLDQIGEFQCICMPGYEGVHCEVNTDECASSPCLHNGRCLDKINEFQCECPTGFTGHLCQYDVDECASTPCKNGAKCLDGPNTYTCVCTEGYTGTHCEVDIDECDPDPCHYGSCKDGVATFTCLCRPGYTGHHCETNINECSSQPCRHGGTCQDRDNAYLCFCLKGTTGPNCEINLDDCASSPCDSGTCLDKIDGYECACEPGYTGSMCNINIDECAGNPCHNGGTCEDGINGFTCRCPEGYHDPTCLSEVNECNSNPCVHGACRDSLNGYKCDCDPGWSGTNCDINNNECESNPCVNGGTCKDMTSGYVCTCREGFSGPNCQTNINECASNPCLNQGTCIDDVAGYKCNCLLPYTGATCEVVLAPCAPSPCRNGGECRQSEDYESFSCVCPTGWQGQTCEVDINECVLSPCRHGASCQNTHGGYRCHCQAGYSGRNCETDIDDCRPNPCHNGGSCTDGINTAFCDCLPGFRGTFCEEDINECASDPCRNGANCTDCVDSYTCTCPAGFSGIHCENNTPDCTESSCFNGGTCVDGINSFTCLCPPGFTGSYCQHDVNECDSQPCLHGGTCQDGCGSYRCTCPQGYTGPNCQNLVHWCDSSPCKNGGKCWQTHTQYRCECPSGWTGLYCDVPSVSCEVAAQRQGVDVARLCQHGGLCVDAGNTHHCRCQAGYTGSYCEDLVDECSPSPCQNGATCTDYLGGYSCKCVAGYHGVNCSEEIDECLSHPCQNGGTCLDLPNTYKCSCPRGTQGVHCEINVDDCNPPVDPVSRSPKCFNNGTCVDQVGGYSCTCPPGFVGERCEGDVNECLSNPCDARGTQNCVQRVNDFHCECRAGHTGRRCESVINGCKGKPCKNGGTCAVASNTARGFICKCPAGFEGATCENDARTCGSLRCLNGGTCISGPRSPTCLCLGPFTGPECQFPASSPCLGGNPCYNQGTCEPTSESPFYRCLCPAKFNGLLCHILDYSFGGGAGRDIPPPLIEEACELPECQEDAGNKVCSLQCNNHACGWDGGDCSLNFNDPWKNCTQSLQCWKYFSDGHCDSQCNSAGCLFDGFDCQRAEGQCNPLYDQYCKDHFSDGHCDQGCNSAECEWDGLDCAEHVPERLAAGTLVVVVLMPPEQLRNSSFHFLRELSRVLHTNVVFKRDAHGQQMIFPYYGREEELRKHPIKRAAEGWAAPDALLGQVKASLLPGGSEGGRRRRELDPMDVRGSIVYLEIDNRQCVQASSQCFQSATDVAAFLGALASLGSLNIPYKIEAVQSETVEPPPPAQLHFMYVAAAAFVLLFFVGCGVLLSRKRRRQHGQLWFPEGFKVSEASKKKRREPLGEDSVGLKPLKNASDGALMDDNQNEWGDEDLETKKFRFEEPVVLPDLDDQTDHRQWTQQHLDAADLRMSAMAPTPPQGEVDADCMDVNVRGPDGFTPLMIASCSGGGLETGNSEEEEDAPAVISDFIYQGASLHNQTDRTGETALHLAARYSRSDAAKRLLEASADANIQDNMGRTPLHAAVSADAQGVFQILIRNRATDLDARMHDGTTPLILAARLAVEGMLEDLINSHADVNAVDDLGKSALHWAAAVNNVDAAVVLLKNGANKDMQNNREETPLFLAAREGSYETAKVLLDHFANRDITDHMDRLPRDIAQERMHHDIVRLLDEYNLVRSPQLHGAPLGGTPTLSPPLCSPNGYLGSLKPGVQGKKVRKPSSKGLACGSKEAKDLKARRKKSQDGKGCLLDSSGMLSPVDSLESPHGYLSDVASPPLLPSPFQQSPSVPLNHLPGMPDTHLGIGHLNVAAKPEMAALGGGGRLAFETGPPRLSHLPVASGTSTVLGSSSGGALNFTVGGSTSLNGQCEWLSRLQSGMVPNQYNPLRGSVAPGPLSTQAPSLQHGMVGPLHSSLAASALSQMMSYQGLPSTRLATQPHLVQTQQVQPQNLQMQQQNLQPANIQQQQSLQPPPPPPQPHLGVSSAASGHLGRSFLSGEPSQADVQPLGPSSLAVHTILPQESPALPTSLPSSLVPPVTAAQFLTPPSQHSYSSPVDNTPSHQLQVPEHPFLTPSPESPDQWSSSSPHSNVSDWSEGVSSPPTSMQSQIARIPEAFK
In series [32] the test system is Cynomolgus monkey. As to the kind of experiment: Antialzheimer activity in cynomolgus monkey assessed as effect on amyloid beta 40 level in plasma at 10 mg/kg, po at 5 hrs. The class given is functional, organism-based. Also noted: dose 10 mg/kg. As to conditions: Macaca fascicularis.
The subject of series [33] is Cynomolgus monkey. As to the kind of experiment: Antialzheimer activity in cynomolgus monkey assessed as increase in amyloid beta 38 level in plasma at 10 mg/kg, po at 5 hrs. The series is classed as functional, organism-based. Also noted: dose 10 mg/kg. Conditions: Macaca fascicularis.
In series [34] the test system is Rattus norvegicus. In words: Antialzheimer activity in Fischer rat assessed as effect on amyloid beta 40 level in brain at 10 mg/kg, po after 4 hrs. The series is classed as functional, organism-based. Also on record: dose 10 mg/kg.
In series [35] the test system is Rattus norvegicus. In words: Antialzheimer activity in Fischer rat assessed as increase in amyloid beta 38 level in brain at 10 mg/kg, po after 4 hrs. The class given is functional, organism-based. Also on record: dose 10 mg/kg.

Each structure is given as a SMILES string. Calls of active or inactive are those of the source. The rule behind the calls is not given here.

The values below come from ChEMBL document CHEMBL2146445, “Discovery of BIIB042, a Potent, Selective, and Orally Bioavailable γ-Secretase Modulator” (ACS Med Chem Lett, 2011).

A word on the clearance: it is the volume of plasma or blood freed of the substance per unit of time. What is called AUC(0-t) is the area under the concentration-time curve up to a stated or last time point. As usually defined, the Cmax is the highest concentration seen after dosing. A word on the half-life: it is the time in which the quantity being followed falls by half. What is called Tmax is the time at which the peak concentration occurs.

For `CC1CCN([C@H](c2ccc(F)cc2)c2ccc([C@@H](C)C(=O)O)cc2-c2ccc(C(F)(F)F)cc2)CC1.Cl`, the figures for the Vd in [1], in series [14] and in series [24] were 0.9 L/kg, 0.8 L/kg and 1.7 L/kg, respectively. The clearance in series [2] turned out to be 3.7 mL/min/kg; in [10], 1.5 mL/min/kg; in series [23] it was 14 mL/min/kg. Moreover, the AUC(0-t) at 24 h in [3] was 5200 ng·h/mL; in series [18] it was 10400 ng·h/mL; in series [19], 48000 ng·h/mL; in [20], 1200 ng·h/mL; in series [21] it was 4700 ng·h/mL; in [22], 49700 ng·h/mL. The values for the Cmax in [4], in [6] and in [9] were 1400 ng/mL, 5900 ng/mL and 6000 ng/mL, respectively. In addition, the half-life in [5] was 7.2 h; in series [11], 11.2 h; in series [13], 25 h; in [16], 2.3 h; in series [25] it was 1.3 h; in [26], 6.6 h. Besides, the Tmax was 1.3 h in [7], 2 h in [15] and 1.7 h in series [17]. In addition, the bioavailability in series [8] came to 44%; in series [27] it was 47%; in [28], 106%. For the same compound, in series [12], the solubility thermodynamic turned out to be 20 µg/mL.
Regarding `CC1CCN([C@H](c2ccc(F)cc2)c2ccc([C@@H](C)C(=O)O)cc2-c2ccc(C(F)(F)F)cc2)CC1`, the result in the series on CHO, with Mus musculus [29], in the series with Cynomolgus monkey [32] and in the series with Rattus norvegicus [34] was inactive. The result with Mus musculus [30], in the series with Cynomolgus monkey [33] and in the series with Rattus norvegicus [35] was Active. Further, in series [31], the inhibition entry was “inactive”.
